Experimental data: ChEMBL document CHEMBL4825779, “Sulfur Analogues of Tyrosine in the Development of Triazene Hybrid Compounds: A New Strategy against Melanoma” (ACS Med Chem Lett, 2021)

Columns and labels:
HaCaT = experiment: Cytotoxicity against human HaCaT cells assessed as reduction in cell viability incubated for 72 hrs by MTS assay; type: cell-based
How it was run: (§1)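 Cell lines: MNT-1 and A375 (human melanoma), B16F10 (murine melanoma) and HaCaT (human keratinocytes). Compounds incubated with cells for 72 h; IC50 reported in μM.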

B16-F10 = experiment: Cytotoxicity against mouse B16-F10 cells assessed as reduction in cell viability incubated for 72 hrs by MTS assay; type: functional, cell-based; conditions: B16-F10, 72 h; how it was run: as §1
A-375 = experiment: Cytotoxicity against human A-375 cells assessed as reduction in cell viability incubated for 72 hrs by MTS assay; type: functional, cell-based; conditions: A-375, 72 h; how it was run: as §1
[1] = Selectivity index, ratio of IC50 for human HaCaT cells to IC50 for mouse B16-F10 cells by MTS assay; type: toxicity; conditions: HaCaT cells and B16-F10 cells, read-out: Ratio IC50
How it was run: (§2)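 Human HaCaT keratinocytes and the melanoma line (human A375 or murine B16F10) were each incubated with compound for 72 h, and IC50 was determined in each line. Selectivity index is HaCaT IC50 divided by melanoma-line IC50.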

[2] = Selectivity index, ratio of IC50 for human HaCaT cells to IC50 for human MNT-1 cells by MTS assay
[3] = Selectivity index, ratio of IC50 for human HaCaT cells to IC50 for human A-375 cells by MTS assay; how it was run: as §2
Tyrosinase [4] = target: T1, Tyrosinase (Agaricus bisporus, UniProt O42713); experiment: Drug metabolism assessed as mushroom tyrosinase-mediated drug oxidation by measuring 3-(4-cyanophenyl)-N-(2-(3,4-dioxocyclohexa-1,5-dienylthio)ethyl)-1-methyltriaz-2-ene-1-carboxamide formation measured after 2 hrs by HPLC analysis; type: ADME
T1 sequence (O42713 whole entry): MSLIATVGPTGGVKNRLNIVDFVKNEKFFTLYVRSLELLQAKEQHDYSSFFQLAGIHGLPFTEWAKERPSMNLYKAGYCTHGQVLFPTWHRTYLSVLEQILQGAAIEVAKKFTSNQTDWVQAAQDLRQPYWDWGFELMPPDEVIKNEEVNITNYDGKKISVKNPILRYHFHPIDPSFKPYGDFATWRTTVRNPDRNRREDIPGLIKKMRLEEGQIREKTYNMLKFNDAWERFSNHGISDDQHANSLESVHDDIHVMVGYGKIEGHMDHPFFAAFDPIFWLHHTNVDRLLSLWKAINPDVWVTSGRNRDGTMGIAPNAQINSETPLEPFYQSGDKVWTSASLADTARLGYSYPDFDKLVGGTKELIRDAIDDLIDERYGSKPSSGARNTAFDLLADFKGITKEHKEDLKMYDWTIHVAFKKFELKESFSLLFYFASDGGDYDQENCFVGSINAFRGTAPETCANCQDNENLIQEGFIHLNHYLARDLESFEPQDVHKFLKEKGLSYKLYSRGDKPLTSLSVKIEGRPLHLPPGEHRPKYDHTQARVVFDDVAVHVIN

[5] = Selectivity index, ratio of IC50 for human HaCaT cells to IC50 for human cells by MTS assay
[6] = Cytotoxicity against human MNT-1 cells assessed as reduction in cell viability incubated for 72 hrs by MTS assay; type: functional, cell-based; conditions: MNT-1, 72 h; how it was run: as §1
Tyrosinase [7] = target: T1, Tyrosinase; experiment: Drug metabolism assessed as mushroom tyrosinase-mediated drug oxidation by measuring compound 18c formation measured after 0.5 to 4 mins by HPLC analysis; type: ADME; conditions: time 0.5-4 min
[8] = Half life of the compound in PBS buffer at pH 7.4 by HPLC analysis; type: physicochemical
How it was run: (§3)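 Stability run at 37 °C in PBS pH 7.4 or 80% human plasma. HPLC followed loss of parent and appearance of hydrolysis products over at least 3 half-lives. Decay fitted pseudo-first-order: kobs taken as the slope of ln(concentration) vs time, and t1/2 calculated from kobs.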

[9] = 1-Octanol/phosphate buffer apparent partition coefficient, logP of the compound measured after 30 mins by HPLC analysis; type: physicochemical
Tyrosinase [10] = target: T1, Tyrosinase; experiment: Substrate activity at mushroom tyrosinase assessed as half-life of the compound by HPLC analysis; type: ADME
How it was run: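 Incubated with mushroom tyrosinase at 100 units/mL. Reaction followed by HPLC to derive substrate half-life (min).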

[11] = Half life in 80% human plasma by HPLC analysis; type: ADME, cell-free; how it was run: as §3
Tyrosinase [12] = target: T1, Tyrosinase; experiment: Drug metabolism assessed as mushroom tyrosinase-mediated drug oxidation by measuring dihydroxylated metabolite formation with m/z 408 by mass spectrometry; type: ADME
Tyrosinase [13] = target: T1, Tyrosinase; experiment: Drug metabolism assessed as mushroom tyrosinase-mediated drug oxidation by measuring dihydroxylated metabolite formation with m/z 410 by mass spectrometry; type: ADME
[14] = Toxicity in BALB/c mouse assessed as lung tissue index at 12 mg/kg, iv administered 3 times for 1 week and measured at 2 days post-last injection (reference value: 8 +/-1); type: organism-based; conditions: in vivo, 216 h, time 9 day
[15] = Toxicity in BALB/c mouse assessed as liver tissue index at 12 mg/kg, iv administered 3 times for 1 week and measured at 2 days post-last injection (reference value: 22 +/-1); type: organism-based; conditions: in vivo, 216 h, time 9 day
[16] = Toxicity in BALB/c mouse assessed as heart tissue index at 12 mg/kg, iv administered 3 times for 1 week and measured at 2 days post-last injection (reference value: 7 +/-1); type: organism-based; conditions: in vivo, 216 h, time 9 day
[17] = Hepatotoxicity in BALB/c mouse assessed as gamma-GT level in plasma at 12 mg/kg, iv administered 3 times for 1 week and measured at 2 days post-last injection (reference value: 47 +/-9 U/L); type: toxicity, organism-based; conditions: in vivo, 216 h, time 9 day
How it was run: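 BALB/c mice dosed intravenously at 12 mg/kg, 3 times per week for 1 week. Vehicle: PBS plus Cremophor (5% p/v); controls received vehicle only. Behaviour checked daily. Animals killed 2 days after the last injection; blood collected for γ-GT, and organs weighed for tissue index.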

[18] = Toxicity in BALB/c mouse assessed as kidney tissue index at 12 mg/kg, iv administered 3 times for 1 week and measured at 2 days post-last injection (reference value: 13 +/-1); type: organism-based; conditions: in vivo, 216 h, time 9 day
[19] = Haemolytic activity against human erythrocytes at 0.2 to 400 uM after 1 hr; type: ADME, cell-based, Erythrocyte; conditions: dose 0.2-400 µM, read-out: Activity
How it was run: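 Human red blood cells exposed to compound at 0.2 to 400 μM for 1 h at 37 °C. Read-out: percentage hemolysis.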

[20] = Toxicity in BALB/c mouse assessed as spleen tissue index at 12 mg/kg, iv administered 3 times for 1 week and measured at 2 days post-last injection (reference value: 6 +/-1); type: organism-based; conditions: in vivo, 216 h, time 9 day
Tyrosinase [21] = target: T1, Tyrosinase; experiment: Drug metabolism assessed as mushroom tyrosinase-mediated drug oxidation by measuring dihydroxylated metabolite formation with m/z 344 by mass spectrometry; type: ADME
[22] = Hepatotoxicity in rat liver microsomes assessed as GSH depletion measured after 180 mins by Ellman's method; type: toxicity, Microsome; conditions: 3 h
[23] = Drug metabolism in rat liver microsomes assessed as CYP450-mediated o-quinone formation measured after 3 hrs by HPLC analysis; type: ADME, Microsome
[24] = substrate: CN(/N=N/c1ccc(C#N)cc1)C(=O)NCCSc1ccc(O)cc1; experiment: (§4) Substrate activity at mushroom tyrosinase assessed as Km by Michaelis-Menten based analysis; type: ADME, Agaricus bisporus
[25] = substrate: Cc1ccc(/N=N/N(C)C(=O)NCCSc2ccc(O)cc2)cc1; experiment: as §4; type: ADME, Agaricus bisporus
[26] = substrate: CCOC(=O)c1ccc(/N=N/N(C)C(=O)NCCSc2ccc(O)cc2)cc1; experiment: as §4; type: ADME, Agaricus bisporus

half-life [8] | half-life (Tyrosinase [10]) | half-life [11] | Molecule | IC50 (HaCaT) | IC50 (B16-F10) | IC50 (A-375) | selectivity ratio [1] | Ratio IC50 [2] | Ratio IC50 [3] | IC50 [6] | further results
– | – | – | CN(/N=N/c1ccc(Cl)cc1)C(=O)CCSc1ccc(O)cc1 | > 75 µM | > 75 µM | > 75 µM | 2 | 2 | 2 | – | –
> 240 h | 0.5 min | 74 h | CN(/N=N/c1ccc(C#N)cc1)C(=O)NCCSc1ccc(O)cc1 | > 150 µM | > 75 µM | – | 2 | 2 | – | > 75 µM | Drug metabolism (Tyrosinase [4]): Metabolite_Notdetected; Ratio IC50 [5]: 2; Drug metabolism (Tyrosinase [7]): Metabolite_Detected; logD at 0.5 h [9]: 3.49
– | – | – | CN=NNc1ccc(C(C)=O)cc1 | > 130 µM | > 75 µM | – | – | – | – | > 75 µM | –
106 h | 2.1 min | 8.3 h | CN(/N=N/c1ccc(Br)cc1)C(=O)CCSc1ccc(O)cc1 | – | > 75 µM | 55 µM | 2 | 2 | 2 | > 75 µM | Drug metabolism (Tyrosinase [12]): Metabolite_Detected; Drug metabolism (Tyrosinase [13]): Metabolite_Detected
> 240 h | 1.9 min | 88.5 h | Cc1ccc(/N=N/N(C)C(=O)NCCSc2ccc(O)cc2)cc1 | > 130 µM | 78.3 µM | – | 2 | 2 | – | 74.1 µM | Ratio IC50 [5]: 2; logD at 0.5 h [9]: 4.21
– | – | – | CN=NNc1ccc(C#N)cc1 | > 60 µM | > 60 µM | – | – | – | – | > 60 µM | –
130 h | – | 6.57 h | CCOC(=O)c1ccc(/N=N/N(C)C(=O)CCSc2ccc(O)cc2)cc1 | – | > 75 µM | 61 µM | 2 | 2 | 2 | > 75 µM | –
> 240 h | 3.7 min | 30.5 h | CCOC(=O)c1ccc(/N=N/N(C)C(=O)NCCSc2ccc(O)cc2)cc1 | > 100 µM | 51 µM | 43.8 µM | 2 | 2 | – | 49.4 µM | Activity_index [14]: 8; Activity_index [15]: 22; Activity_index [16]: 7; Ratio IC50 [5]: 2; Activity [17]: 57 U/L; Activity_index [18]: 13; logD at 0.5 h [9]: 4.08; hemolysis at 1 h, up to 400 µM [19]: < 1%; Activity_index [20]: 6
– | – | – | NCCSc1ccc(O)cc1 | > 125 µM | > 75 µM | – | – | >=3 | – | 42.8 µM | –
86.4 h | – | 2.99 h | CN(/N=N/c1ccc(C#N)cc1)C(=O)CCSc1ccc(O)cc1 | – | > 75 µM | > 75 µM | 2 | 2 | 2 | > 75 µM | –
101 h | 2.3 min | 8.7 h | Cc1ccc(/N=N/N(C)C(=O)CCSc2ccc(O)cc2)cc1 | 45.8 µM | > 75 µM | 47 µM | 2 | 2 | <1 | – | Drug metabolism (Tyrosinase [21]): Metabolite_Detected
– | – | – | CN/N=N/c1ccc(Br)cc1 | > 60 µM | > 60 µM | – | – | – | – | > 60 µM | –
> 240 h | 0.5 min | 105 h | CN(/N=N/c1ccc(Br)cc1)C(=O)NCCSc1ccc(O)cc1 | > 150 µM | > 75 µM | – | 2 | 2 | – | > 75 µM | Ratio IC50 [5]: 2; Activity [22]: Non-Toxic; Drug metabolism [23]: Metabolite_Notdetected; logD at 0.5 h [9]: 3.95
– | – | – | CCOC(=O)c1ccc(/N=N/NC)cc1 | > 60 µM | > 60 µM | – | – | – | – | > 60 µM | –
> 240 h | 1 min | 61.6 h | CC(=O)c1ccc(/N=N/N(C)C(=O)NCCSc2ccc(O)cc2)cc1 | > 150 µM | > 75 µM | – | 2 | 2 | – | > 75 µM | Ratio IC50 [5]: 2; logD at 0.5 h [9]: 3.44
– | – | – | Cn1nnc2c(C(N)=O)ncn2c1=O [TEMOZOLOMIDE] | > 75 µM | > 75 µM | > 75 µM | – | – | – | > 75 µM | –
139 h | – | 4.9 h | CC(=O)c1ccc(/N=N/N(C)C(=O)CCSc2ccc(O)cc2)cc1 | – | > 75 µM | > 75 µM | 2 | 2 | 2 | > 75 µM | –
– | – | – | Tyrosinase (Agaricus bisporus) (protein) MSLIATVGPTGGVKNRLNIVDFVKNEKFFTLYVRSLELLQAKEQHDYSSFFQLAGIHGLPFTEWAKERPSMNLYKAGYCTHGQVLFPTWHRTYLSVLEQILQGAAIEVAKKFTSNQTDWVQAAQDLRQPYWDWGFELMPPDEVIKNEEVNITNYDGKKISVKNPILRYHFHPIDPSFKPYGDFATWRTTVRNPDRNRREDIPGLIKKMRLEEGQIREKTYNMLKFNDAWERFSNHGISDDQHANSLESVHDDIHVMVGYGKIEGHMDHPFFAAFDPIFWLHHTNVDRLLSLWKAINPDVWVTSGRNRDGTMGIAPNAQINSETPLEPFYQSGDKVWTSASLADTARLGYSYPDFDKLVGGTKELIRDAIDDLIDERYGSKPSSGARNTAFDLLADFKGITKEHKEDLKMYDWTIHVAFKKFELKESFSLLFYFASDGGDYDQENCFVGSINAFRGTAPETCANCQDNENLIQEGFIHLNHYLARDLESFEPQDVHKFLKEKGLSYKLYSRGDKPLTSLSVKIEGRPLHLPPGEHRPKYDHTQARVVFDDVAVHVIN | – | – | – | – | – | – | – | Km [24]: 64 µM; Km [25]: 64 µM; Km [26]: 64 µM
